Each structure is given as a SMILES string.

Assay [1] in a line: (§1) Inhibition of almond seed beta-galactosidase at 1 mM after 90 mins by spectrophotometric analysis. More on the design: species or system Prunus dulcis. In short, it runs like this:
(§2)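 Each enzyme was screened with inhibitor at a single concentration of 1 mM, and percent inhibition was recorded. Reported values are the average of three sets of assays.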

Assay [2] has as its system Prunus dulcis. Described as §1. In short, it runs like this: as §2
Assay [3] can be described thus: (§3) Inhibition of almond seed N-Acetyl-beta-D-glucosaminidase at 1 mM after 90 mins by spectrophotometric analysis. More on the design: species or system Prunus dulcis. In short, it runs like this:
as §2

The test system of assay [4] is Prunus dulcis. The assay is described as §3. Summed up: as §2
Assay [5] in a line: Inhibition of yeast alpha-glucosidase after 90 mins by spectrophotometric analysis. More on the design: species or system Saccharomyces cerevisiae.
Assay [6] is described as follows: (§4) Inhibition of almond seed alpha-galactosidase at 1 mM after 90 mins by spectrophotometric analysis. Set-up: species or system Prunus dulcis. In short, it runs like this:
as §2

The subject of assay [7] is Prunus dulcis. The assay is described as §4. In short, it runs like this: as §2
Assay [8] in a line: (§5) Inhibition of almond seed alpha-mannosidase at 1 mM after 90 mins by spectrophotometric analysis. More on the design: species or system Prunus dulcis. Summed up:
as §2

Assay [9] concerns Prunus dulcis. Described as §5. Summed up:
as §2

The nature of assay [10]: Competitive inhibition of yeast alpha-glucosidase after 90 mins by Lineweaver-Burke plot analysis. Set-up: species or system Saccharomyces cerevisiae.
The nature of assay [11]: Non-competitive inhibition of Geobacillus toebii BK1 alpha-galactosidase after 90 mins by Lineweaver-Burke plot analysis.
Assay [12] is described as follows: (§6) Inhibition of almond seed beta-glucosidase at 1 mM after 90 mins by spectrophotometric analysis. Set-up: species or system Prunus dulcis. Summed up:
as §2

For assay [13], the system named is Prunus dulcis. Described as §6. In short, it runs like this:
as §2

Assay [14] is described as follows: Inhibition of Geobacillus toebii BK1 alpha-galactosidase after 90 mins by spectrophotometric analysis.
A short description of assay [15]: (§7) Inhibition of yeast alpha-glucosidase at 1 mM after 90 mins by spectrophotometric analysis. Set-up: species or system Saccharomyces cerevisiae. Summed up: as §2
In the next assay the test system is Saccharomyces cerevisiae. Described as §7. Summed up: as §2
A further assay concerns Geobacillus toebii. Kind of assay: (§8) Inhibition of Geobacillus toebii BK1 alpha-galactosidase at 1 mM after 90 mins by spectrophotometric analysis. In short, it runs like this:
as §2

Assay [16] is described as follows: as §8. In short, it runs like this:
as §2

Turning to `C[C@H]1CC[C@@H](O)[C@@H](C(=O)O)N1`, the inhibition constant Ki entry in assay [1] was “Not Active”; in assay [3], “Not Active”; in assay [6] it was “Not Active”; in [8], “Not Active”; in assay [10] it was 71 µM; in assay [11], 26 µM. Also, the Ki entry in [12] is recorded as “Not Active”. In addition, the inhibition in the assay with Prunus dulcis [2], in the assay on Prunus dulcis [4], with Prunus dulcis [7], with Prunus dulcis [9] and with Prunus dulcis [13] was below 50% throughout. Further, the concentration for half-maximal inhibition (IC50) is 1150 µM in [5] and 180 µM in assay [14].
For `C[C@H]1CC[C@@H](O)[C@@H](CO)N1`, the Ki result in assay [1], in [3], in assay [15], in assay [6], in [16] and in assay [8] was “Not Active” in each case. Besides, in [12], the Ki result is on record as “Not Active”. Besides, the inhibition with Prunus dulcis [2], in the assay on Prunus dulcis [4], with Saccharomyces cerevisiae, in the assay with Prunus dulcis [7], in the assay on Geobacillus toebii and with Prunus dulcis [9] was below 50% throughout. In the assay with Prunus dulcis [13], this compound came in with an inhibition below 50%.

The values are drawn from ChEMBL document CHEMBL1275387, “Intramolecular reductive cyclization strategy to the synthesis of (-)-6-methyl-3-hydroxy-piperidine-2-carboxylic acid, (+)-6-methyl-(2-hydroxymethyl)-piperidine-3-ol and their glycosidase inhibitory activity” (Bioorg Med Chem, 2010).
